PMI act hi M6P = human PMI activators, high substrate, primary screen, biochemical, fluorescence intensity, near-saturating mannose 6-phosphate. hit rate 0.34% among 190,000. activation factor at 20 µM. coupled PMI enzyme assay, resazurin fluorescence, 20 min; active compounds read high; 1 = untreated enzyme, 0 = substrate-free blank. Mannose-6-phosphate isomerase (Homo sapiens), P34949. AID 1216, 2008;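 active = activation factor of 2 or more at 20 µM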
Target sequence (P34949 whole entry, looked up): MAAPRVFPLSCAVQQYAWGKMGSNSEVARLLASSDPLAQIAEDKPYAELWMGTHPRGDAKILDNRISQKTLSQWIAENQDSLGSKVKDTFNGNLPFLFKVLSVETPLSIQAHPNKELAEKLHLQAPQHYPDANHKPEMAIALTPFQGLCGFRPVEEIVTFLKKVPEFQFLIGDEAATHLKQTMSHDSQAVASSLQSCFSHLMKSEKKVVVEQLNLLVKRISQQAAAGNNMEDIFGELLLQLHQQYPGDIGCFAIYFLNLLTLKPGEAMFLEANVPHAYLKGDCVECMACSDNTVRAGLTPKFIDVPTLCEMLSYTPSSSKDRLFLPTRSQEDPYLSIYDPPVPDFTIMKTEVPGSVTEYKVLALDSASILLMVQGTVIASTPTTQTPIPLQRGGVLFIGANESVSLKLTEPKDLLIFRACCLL
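Test system: human phosphomannose isomerase with PGI, G6PDH, diaphorase coupling enzymes; amount: 15 ng/mL PMI; incubation: enzyme reaction with compound 20 min at room temperature; technique: resorufin fluorescence (Ex 544/Em 590 nm) from resazurin via diaphorase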
PMI act = activators of human PMI, primary screen, biochemical, fluorescence intensity, near-Km mannose 6-phosphate; Mannose-6-phosphate isomerase (Homo sapiens), P34949; purified human PMI, coupled resazurin fluorescence, 20 min; active compounds read high; 1 = vehicle control, 0 substrate-free wells; activation factor at 20 µM; hit rate 0.005% among 190,000;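 active = activation factor of 2 or more at 20 µM, relative to plate controls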
G6PDH counter = L. mesenteroides G6PDH inhibitors, counter-screen for G6PDH-coupled screening assays, biochemical, Leuconostoc mesenteroides enzyme; glucose-6-phosphate dehydrogenase [Leuconostoc mesenteroides]; inhibition, % at 5 µM; hit rate 0.12% among 200,000; AID 1020, 2008; Purified L. mesenteroides G6PDH, diaphorase/resazurin coupled fluorescence, 45 min; in the data active = inhibition above about 50%
Diaph act CS = compounds boosting diaphorase resazurin reduction – biochemical, uHTS, resorufin fluorescence, counter-screen for diaphorase-coupled primary assays, primary screen | Diaphorase/resazurin coupled assay, 16 min; active compounds read high; 1 = vehicle wells, 0 = NADH-free wells | activation factor at 20 µM | hit rate 0.005% among 190,000 | AID 1229, 2008;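 active = diaphorase activity raised at least twofold by the compound at 20 µM; inactive = activation factor below 2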
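test system = bacterial diaphorase enzyme (C. kluyveri) | quantity = enzyme 0.07 U/mL final | reagent = NADH substrate 0.114 mM plus resazurin dye 0.1 mM, final | incubation = 16 min enzyme reaction, ambient temperature | buffer or medium = HEPES pH 7.4 buffer with MgCl2 and Tween 20 | signal = fluorescence of resorufin, 544 nm excitation, 590 nm emission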
Redox H2O2 prof = compounds producing H2O2 with reducing agent – biochemical, NIH compound library profiling, artefact control for MLSCN library redox annotation, primary screen; DTT-dependent redox cycling H2O2, phenol red/HRP absorbance; 100% = 100 µM peroxide control, 0% = buffer; activation, % at 10 µM; hit rate 0.03% among 200,000; AID 878, 2007;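 active = activation of at least 50% relative to the plate's high and low controls in the primary single-dose screen; inactive = activation below 50%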;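 note: compound incubated with DTT at 0.8 mM final as the reducing agent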
Diaphorase inh = diaphorase inhibitors and chemical oxidizers, primary screen, counter-screen for diaphorase-coupled primary assays, biochemical, uHTS, resorufin fluorescence | diaphorase resazurin-to-resorufin fluorescence, NADH, 16 min; bacterial (C. kluyveri) enzyme, not human | inhibition, % at 20 µM | hit rate 0.69% among 190,000 | AID 1217, 2008;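 active = primary screen inhibition at 20 µM above a set limit, cut at about 50% in these data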
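Test system: diaphorase enzyme from Clostridium kluyveri; amount: diaphorase at 0.14 U/mL in enzyme working solution; detection: fluorescence of resorufin formed from resazurin, Ex 544/Em 590 nm; times: reaction incubation of 16 min at room temperature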
Numbers stand for hits. An excerpt weighted towards active compounds, which were near 1.1% of everything screened.

`CCC(NC(C)C)C(O)c1ccc(O)c(O)c1` (configuration not stated) gave PMI act hi M6P inactive, PMI act inactive, G6PDH counter 63, Diaph act CS inactive, Redox H2O2 prof inactive and Diaphorase inh 59.
For CC1CCN(CC(=O)Nc2cccc(Cl)c2)CC1 the results were PMI act hi M6P inactive, PMI act inactive, G6PDH counter inactive, Diaph act CS inactive, Redox H2O2 prof inactive and Diaphorase inh inactive.
For CCN=C(N/N=C/c1ccc([N+](=O)[O-])cc1)SC the results were PMI act hi M6P 2.1, PMI act inactive, G6PDH counter inactive, Diaph act CS inactive, Redox H2O2 prof inactive and Diaphorase inh inactive.
For CCC(C)n1c(C)nc2c(c1=O)c1nc3ccccc3nc1n2CCC1=CCCCC1 (configuration not stated) the results were PMI act hi M6P inactive, PMI act inactive, G6PDH counter inactive, Diaph act CS inactive, Redox H2O2 prof inactive and Diaphorase inh 64.
For O=c1c(/C=N/Nc2ccccc2)c(Sc2nnnn2-c2ccccc2)nc2ccccn12 the results were PMI act hi M6P 2, PMI act inactive, G6PDH counter inactive, Diaph act CS inactive, Redox H2O2 prof inactive and Diaphorase inh inactive.
`N#Cc1cc2cc3c(cc2nc1N1CCOCC1)OCO3` gave PMI act hi M6P 2.1, PMI act inactive, G6PDH counter inactive, Diaph act CS inactive, Redox H2O2 prof inactive and Diaphorase inh inactive.
`O=C(Nc1nc2ccccc2s1)c1ccc(OCC2CCCO2)cc1` (configuration not stated) gave PMI act hi M6P inactive, PMI act inactive, G6PDH counter inactive, Diaph act CS inactive, Redox H2O2 prof inactive and Diaphorase inh inactive.
`CC1CCCN(C(=S)SCC(=O)c2cc(Br)cc(Br)c2O)C1` (configuration not stated) gave PMI act hi M6P inactive, PMI act inactive, G6PDH counter inactive, Diaph act CS inactive, Redox H2O2 prof inactive and Diaphorase inh 62.
For CSC(=S)N/N=C/c1ccccc1 the results were PMI act hi M6P inactive, PMI act inactive, G6PDH counter inactive, Diaph act CS inactive, Redox H2O2 prof inactive and Diaphorase inh 73.
Screening CN(C(=O)COC(=O)/C=C/c1ccc(S(=O)(=O)N2CCc3ccccc32)cc1)C1CCS(=O)(=O)C1 (configuration not stated) returned PMI act hi M6P inactive, PMI act inactive, G6PDH counter inactive, Diaph act CS inactive, Redox H2O2 prof inactive and Diaphorase inh inactive.
For Cc1cccc(-n2nnc3c(=O)n(Cc4ccccn4)cnc32)c1 the results were PMI act hi M6P inactive, PMI act inactive, G6PDH counter inactive, Diaph act CS inactive, Redox H2O2 prof inactive and Diaphorase inh inactive.
Screening CCc1ccc(S(=O)(=O)/N=C2/C=C(Sc3ncn[nH]3)C(=O)c3ccccc32)cc1 returned PMI act hi M6P inactive, PMI act inactive, G6PDH counter 52, Diaph act CS inactive, Redox H2O2 prof inactive and Diaphorase inh inactive.
Screening Cn1c(=O)c2c(nc(CN3CCc4ccccc4C3)n2CCCO)n(C)c1=O returned PMI act hi M6P 2.2, PMI act inactive, G6PDH counter inactive, Diaph act CS inactive, Redox H2O2 prof inactive and Diaphorase inh inactive.
For N#CC(c1nc2ccccc2nc1N1CCCC1)S(=O)(=O)c1ccccc1 (configuration not stated) the results were PMI act hi M6P inactive, PMI act inactive, G6PDH counter inactive, Diaph act CS inactive, Redox H2O2 prof inactive and Diaphorase inh 53.
COc1ccc(C2CC(c3ccccc3)=NN2C(=O)COC(=O)c2cc(S(=O)(=O)N3CCOCC3)ccc2F)cc1 (configuration not stated) was read as PMI act hi M6P inactive, PMI act inactive, G6PDH counter inactive, Diaph act CS inactive, Redox H2O2 prof inactive and Diaphorase inh inactive.
Screening CC(=O)c1ccc(N2C(=O)C3C(C2=O)C(C(=O)c2ccc(Cl)cc2)N2CCCC32)cc1 (configuration not stated) returned PMI act hi M6P 2, PMI act inactive, G6PDH counter inactive, Diaph act CS inactive, Redox H2O2 prof inactive and Diaphorase inh inactive.
COc1ccc(CCN2C(=S)NC3CC2(C)Oc2ccc([N+](=O)[O-])cc23)cc1OC (configuration not stated) was read as PMI act hi M6P inactive, PMI act inactive, G6PDH counter inactive, Diaph act CS inactive, Redox H2O2 prof inactive and Diaphorase inh inactive.
For c1ccc(Nc2ccc3c4c(cccc24)CC3)cc1 the results were PMI act hi M6P inactive, PMI act inactive, G6PDH counter inactive, Diaph act CS inactive, Redox H2O2 prof inactive and Diaphorase inh inactive.
For COC(=O)C/C=C/[C@@H](C)[C@@H](/C=N/OC[C@@H](C)[C@H](OCc1ccccc1)C(C)C)NS(=O)(=O)c1ccc(C)cc1 the results were PMI act hi M6P inactive, PMI act inactive, G6PDH counter inactive, Diaph act CS inactive, Redox H2O2 prof inactive and Diaphorase inh inactive.
Screening O=C(CSc1nc(-c2ccc(F)cc2)nc2c1Cc1ccccc1O2)Nc1ccc(C(=O)O)cc1 returned PMI act hi M6P inactive, PMI act inactive, G6PDH counter inactive, Diaph act CS inactive, Redox H2O2 prof inactive and Diaphorase inh 60.
CN(C)c1nc(N)c2ncc(=S)[nH]c2n1 was read as PMI act hi M6P inactive, PMI act inactive, G6PDH counter inactive, Diaph act CS inactive, Redox H2O2 prof inactive and Diaphorase inh 52.
Screening Cn1c(=O)c2c(nc(CN3CCc4ccccc4C3)n2CCc2ccccc2)n(C)c1=O returned Redox H2O2 prof inactive.
For COC(=O)c1ccc(NC(=O)CSc2n[nH]c(-c3ccncc3)n2)cc1 the results were PMI act hi M6P inactive, PMI act inactive, G6PDH counter inactive, Diaph act CS inactive, Redox H2O2 prof inactive and Diaphorase inh inactive.
Screening CC(CNC(=O)CCc1nnc(CCC2CCCCC2)o1)c1ccccc1 (configuration not stated) returned PMI act hi M6P inactive, PMI act inactive, G6PDH counter inactive, Diaph act CS inactive, Redox H2O2 prof inactive and Diaphorase inh inactive.
For O=C1[C@H]2[C@H](ON3CCCC[C@H]23)C(=O)N1c1ccc(Cl)cc1 the results were PMI act hi M6P inactive, PMI act inactive, G6PDH counter inactive, Diaph act CS inactive, Redox H2O2 prof inactive and Diaphorase inh inactive.
Screening CCOC(=O)c1ccc(NC(=O)CSc2n[nH]c(-c3ccncc3)n2)cc1 returned PMI act hi M6P inactive, PMI act inactive, G6PDH counter inactive, Diaph act CS inactive, Redox H2O2 prof inactive and Diaphorase inh 51.

Screens from PubChem.
